Measured values taken from ChEMBL document CHEMBL5321217, “Identification of pyrrolo[3',4':3,4]cyclohepta[1,2-d][1,2]oxazoles as promising new candidates for the treatment of lymphomas” (Eur J Med Chem, 2023).
Activity calls are given as the source filed them. The calls are words filed in the database; no cut-off is given here.

Assays:
U-251 = test: Antiproliferative activity against human U-251 cells assessed as growth inhibition incubated for 72 hrs by MTT assay; assay type: functional
VL51 [1] = test: Induction of cell cycle arrest in human VL51 cells assessed as increase in mitotic cells at 1 uM incubated for 24 hrs by PI staining based flow cytometry analysis (reference value: 1.5%); assay type: functional
MDA-MB-231 = test: Antiproliferative activity against human MDA-MB-231 cells assessed as growth inhibition incubated for 72 hrs by MTT assay; assay type: functional
UACC-62 = test: Antiproliferative activity against human UACC-62 cells assessed as growth inhibition incubated for 72 hrs by assay; assay type: functional
CCRF-CEM [2] = test: Induction of cell cycle arrest in human CCRF-CEM cells assessed as accumulation of cells at G2/M phase at 1 uM incubated for 24 hrs by PI staining based flow cytometry analysis; assay type: functional
Method in brief: (§1)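 Seeding in 6-well plates, 2 mL medium: A549 5×10^4, CCRF-CEM 2.5×10^5, VL51 2.0×10^5. 24 h treatment, A549 detached with trypsin-EDTA. Cells fixed in 70% ice-cold ethanol, PI-labelled, analysed by flow cytometry. Mean of two independent experiments.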

DU-145 = test: Antiproliferative activity against human DU-145 cells assessed as growth inhibition incubated for 72 hrs by MTT assay; assay type: functional
VL51 [3] = test: Induction of apoptosis in human VL51 cells assessed as increase in apoptotic cells incubated for 48 hrs by annexin V-FITC and PI staining based flow cytometry analysis; assay type: functional, cell-based; conditions: dose 1-5 µM
Method in brief: (§2)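 Cells exposed to several concentrations for 48 h, then stained with annexin V-FITC and PI and read by flow cytometry (FL1/FL3). Apoptotic cells = annexin V-positive plus annexin V/PI double-positive. Mean of three independent experiments.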

HL-60(TB) = test: Antiproliferative activity against human HL-60(TB) cells assessed as growth inhibition incubated for 72 hrs by […]; assay type: functional
Method in brief: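 NCI 60-cell-line panel screen. […] Compounds were dissolved in DMSO as 10 mM stocks, and DMSO in the assays stayed at or below 0.1%.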

NCI-H460 = test: Antiproliferative activity against human NCI-H460 cells assessed as growth inhibition incubated for 72 hrs by MTT assay; assay type: functional
UO-31 = test: Antiproliferative activity against human UO-31 cells assessed as growth inhibition incubated for 72 hrs by MTT assay; assay type: functional
K562 = test: Antiproliferative activity against human K562 cells assessed as growth inhibition incubated for 72 hrs by MTT assay; assay type: functional
SK-OV-3 = test: Antiproliferative activity against human SK-OV-3 cells assessed as growth inhibition incubated for 72 hrs by MTT assay; assay type: functional
[4] = Antiproliferative activity against human MINO cells assessed as reduction in cell proliferation at 1 uM measured after 72 hrs by MTT assay relative to control; assay type: functional; parameters: scale not given: the % may be the effect or the level left
Method in brief: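 Single-dose screen at 1 μM for 72 h at 37 °C, 5% CO2 (DMSO ≤0.1%). Cells in RPMI-1640 with 20% FBS, seeded at 5,000–10,000 cells/well. MTT added for 4 h, SDS lysis, A570 read with medium-only blanks. Percent proliferation relative to untreated cells, run in triplicate.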

NCI-H23 = test: Antiproliferative activity against human NCI-H23 cells assessed as growth inhibition incubated for 72 hrs by MTT assay; assay type: functional
MDA-MB-468 = test: Antiproliferative activity against human MDA-MB-468 cells assessed as growth inhibition incubated for 72 hrs by MTT assay; assay type: functional
CCRF-CEM [5] = test: Induction of cell cycle arrest in human CCRF-CEM cells assessed as reduction in accumulation of cells at S phase at 1 uM incubated for 24 hrs by PI staining based flow cytometry analysis; assay type: functional; method in brief: as §1
Hs-578T = test: Antiproliferative activity against human Hs-578T cells assessed as growth inhibition incubated for 72 hrs by MTT assay; assay type: functional
[6] = Antiproliferative activity against human HBL1 cells assessed as cell growth inhibition measured after 72 hrs by MTT assay; assay type: functional, cell-based; conditions: HBL1, 72 h
Method in brief: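 Lymphoma cells in RPMI-1640 with 20% FBS, seeded at 5,000–10,000 cells/well depending on doubling time. Exposed for 72 h at 37 °C, 5% CO2 to a 1:2 serial dilution from 0 to 10 μM (DMSO ≤0.1%). MTT from a 5 mg/mL stock was added for 4 h, cells were lysed with 25% SDS, and A570 was read against medium-only blanks. IC50 from triplicate assays.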

T47D = test: Antiproliferative activity against human T47D cells assessed as growth inhibition incubated for 72 hrs by MTT assay; assay type: functional
HCC 2998 = test: Antiproliferative activity against human HCC 2998 cells assessed as growth inhibition incubated for 72 hrs by MTT assay; assay type: functional
ACHN = test: Antiproliferative activity against human ACHN cells assessed as growth inhibition incubated for 72 hrs by MTT assay; assay type: functional
SNB-75 = test: Antiproliferative activity against human SNB-75 cells assessed as growth inhibition incubated for 72 hrs by MTT assay; assay type: functional
SU-DHL10 = test: Antiproliferative activity against human SU-DHL-10 cells assessed as cell growth inhibition measured after 72 hrs by MTT assay; assay type: functional, cell-based; conditions: SU-DHL10, 72 h
Method in brief: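 Lymphoma cells grown in RPMI-1640 with 20% FBS, seeded at 5,000–10,000 cells/well by doubling time. Doses 0–10 μM, 1:2 serial dilution, DMSO ≤0.1%, 72 h at 37 °C, 5% CO2. MTT (5 mg/mL stock) added for 4 h, SDS lysis, A570 read against medium-only blanks. IC50 from triplicate assays.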

CAKI-1 = test: Antiproliferative activity against human CAKI-1 cells assessed as growth inhibition incubated for 72 hrs by MTT assay; assay type: functional
COLO 205 = test: Antiproliferative activity against human COLO 205 cells assessed as growth inhibition incubated for 72 hrs by MTT assay; assay type: functional
PC-3 = test: Antiproliferative activity against human PC-3 cells assessed as growth inhibition incubated for 72 hrs by MTT assay; assay type: functional
VL51 [7] = test: Induction of cell cycle arrest in human VL51 cells assessed as accumulation of cells at M phase by measuring p-Histone H3 positive cells incubated for 24 hrs by PI staining based flow cytometry analysis; assay type: functional; conditions: dose 0.5-1 µM
A549 = test: Induction of apoptosis in human A549 cells assessed as increase in apoptotic cells incubated for 48 hrs by annexin V-FITC and PI staining based flow cytometric analysis; assay type: functional, cell-based; conditions: dose 1-5 µM; method in brief: as §2
CCRF-CEM [8] = test: Induction of apoptosis in human CCRF-CEM cells assessed as increase in apoptotic cells incubated for 48 hrs by annexin V-FITC and PI staining based flow cytometric analysis; assay type: functional, cell-based; conditions: dose 1-5 µM; method in brief: as §2
HOP-92 = test: Antiproliferative activity against human HOP-92 cells assessed as growth inhibition incubated for 72 hrs by MTT assay; assay type: functional
NCI/ADR-RES = test: Antiproliferative activity against human NCI-ADR-RES cells assessed as growth inhibition incubated for 72 hrs by MTT assay; assay type: functional
SF-295 = test: Antiproliferative activity against human SF-295 cells assessed as growth inhibition incubated for 72 hrs by MTT assay; assay type: functional
SN12C = test: Antiproliferative activity against human SN12C cells assessed as growth inhibition incubated for 72 hrs by MTT assay; assay type: functional

Row | Structure (SMILES) | GI50 (U-251) [nM] | Activity (VL51 [1]) [%] | GI50 (MDA-MB-231) [nM] | GI50 (UACC-62) [nM] | Activity (CCRF-CEM [2]) | GI50 (DU-145) [nM] | Activity (VL51 [3]) | GI50 (HL-60(TB)) [nM] | GI50 (NCI-H460) [nM] | GI50 (UO-31) [nM] | GI50 (K562) [nM] | GI50 (SK-OV-3) [nM] | Activity [4] [%] | GI50 (NCI-H23) [nM] | GI50 (MDA-MB-468) [nM] | Activity (CCRF-CEM [5]) | GI50 (Hs-578T) [nM] | IC50 [6] [nM] | GI50 (T47D) [nM] | GI50 (HCC 2998) [nM] | further results
1 | COc1ccc(Cn2cc3c(c2-c2cc(OC)c(OC)c(OC)c2)CCCc2cnoc2-3)cc1 | 4470 | ~18 | 2540 | 910 | Active | 4110 | Dose-Dependent Effect | 350 | 500 | 920 | 420 | 4180 | >50 | 2620 | 560 | Active | 1540 | 1000 | 1850 | 1610 | GI50 (ACHN): 900 nM; GI50 (SNB-75): 870 nM; IC50 (SU-DHL10): 1800 nM; GI50 (CAKI-1): 490 nM; GI50 (COLO 205): 1450 nM; GI50 (PC-3): 850 nM; Activity (VL51 [7]): Dose-Dependent Effect; Activity (A549): Dose-Dependent Effect; Activity (CCRF-CEM [8]): Dose-Dependent Effect; GI50 (HOP-92): 1270 nM; GI50 (NCI/ADR-RES): 540 nM; GI50 (SF-295): 510 nM; GI50 (SN12C): 4600 nM
2 | COc1ccc(Cn2cc3c(c2-c2cc(OC)c(OC)c(OC)c2)CCCc2cnoc2-3)cc1N | 510 | ~18 | 1150 | 430 | Active | 840 | Dose-Dependent Effect | 300 | 400 | 690 | 390 | 680 | >50 | 1340 | 650 | Active | 400 | 500 | 390 | 1660 | GI50 (ACHN): 690 nM; GI50 (SNB-75): 380 nM; IC50 (SU-DHL10): 500 nM; GI50 (CAKI-1): 580 nM; GI50 (COLO 205): 380 nM; GI50 (PC-3): 430 nM; Activity (VL51 [7]): Dose-Dependent Effect; Activity (A549): Dose-Dependent Effect; Activity (CCRF-CEM [8]): Dose-Dependent Effect; GI50 (HOP-92): 520 nM; GI50 (NCI/ADR-RES): 600 nM; GI50 (SF-295): 500 nM; GI50 (SN12C): 840 nM
